According to ChEMBL document CHEMBL4689842, “EUbOPEN Chemogenomics Library wave 1” (2021):
Several values for one entry are separate records, joined by “and”; a condition that tells them apart may be missing. Identical values can stand only once.

Test system: HEK-293T
Test: Multiplex assay against HEK293T;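 on Population Tubulin-Different-Phenotype (%): share of the cells with healthy nuclei that show this phenotype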
Format: toxicity, cell-based
Details: human
How it was run: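 At seeding, live cells were stained with Hoechst33342, BioTracker Green Microtubule Cytoskeleton Dye, MitoTracker Red and Annexin V Alexa Fluor 680. After compound addition they were imaged on a CQ1 microscope at 37°C and 5% CO2, and CellPathfinder machine-learning gating sorted them into Hoechst high-intensity objects or normal cells, with normal cells further split into healthy, pyknosed or fragmented nuclei and pyknosed cells into mitotic or apoptotic. Tubulin, mitochondrial-mass and membrane-permeability phenotypes are given as per cents of cells with healthy nuclei.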

[1] = 12 h, 1 µM, compound concentration 1 uM, replicate 1
[2] = 12 h, 1 µM, compound concentration 1 uM, replicate 2
[3] = 12 h, 10 µM, compound concentration 10 uM, replicate 1
[4] = 12 h, 10 µM, compound concentration 10 uM, replicate 2
[5] = 24 h, 1 µM, compound concentration 1 uM, replicate 1
[6] = 24 h, 1 µM, compound concentration 1 uM, replicate 2
[7] = 24 h, 10 µM, compound concentration 10 uM, replicate 1
[8] = 24 h, 10 µM, compound concentration 10 uM, replicate 2
[9] = 48 h, 1 µM, compound concentration 1 uM, replicate 1
[10] = 48 h, 1 µM, compound concentration 1 uM, replicate 2
[11] = 48 h, 10 µM, compound concentration 10 uM, replicate 1
[12] = 48 h, 10 µM, compound concentration 10 uM, replicate 2

Cc1c(P(=S)(c2ccccc2)c2ccccc2)n2ccccc2[n+]1C/C=C/c1ccccc1.[Br-]
Population Apoptotic (%) [1]: 65%
Population Fragmented Nuclei (%) [1]: 12%
Population Healthy Nuclei (%) [1]: 24%
Population Hoechst High Intensity Objects (%) [1]: 17%
Population Membrane Permeable-Phenotype (%) [1]: 6%
Population Mitochondria Different-Phenotype (%) [1]: 93%
Population Mitotic Cells (%) [1]: 34%
Population Normal (%) [1]: 82%
Population Pyknosed Nuclei (%) [1]: 62%
Population Tubulin-Different-Phenotype (%) [1]: 83%
Total Cell Count [1]: 211
Population Apoptotic (%) [2]: 86%
Population Fragmented Nuclei (%) [2]: 6%
Population Healthy Nuclei (%) [2]: 30%
Population Hoechst High Intensity Objects (%) [2]: 5%
Population Membrane Permeable-Phenotype (%) [2]: 0%
Population Mitochondria Different-Phenotype (%) [2]: 87%
Population Mitotic Cells (%) [2]: 13%
Population Normal (%) [2]: 94%
Population Tubulin-Different-Phenotype (%) [2]: 77%
Total Cell Count [2]: 138
Population Apoptotic (%) [3]: 34%
Population Fragmented Nuclei (%) [3]: 31%
Population Healthy Nuclei (%) [3]: 2%
Population Hoechst High Intensity Objects (%) [3]: 21%
Population Membrane Permeable-Phenotype (%) [3]: 14%
Population Mitochondria Different-Phenotype (%) [3]: 28%
Population Mitotic Cells (%) [3]: 65%
Population Normal (%) [3]: 78%
Population Pyknosed Nuclei (%) [3]: 65%
Population Tubulin-Different-Phenotype (%) [3]: 100%
Total Cell Count [3]: 398
Population Apoptotic (%) [4]: 82%
Population Fragmented Nuclei (%) [4]: 9%
Population Healthy Nuclei (%) [4]: 6%
Population Hoechst High Intensity Objects (%) [4]: 14%
Population Membrane Permeable-Phenotype (%) [4]: 0%
Population Mitochondria Different-Phenotype (%) [4]: 54%
Population Mitotic Cells (%) [4]: 17%
Population Normal (%) [4]: 85%
Population Pyknosed Nuclei (%) [4]: 84%
Population Tubulin-Different-Phenotype (%) [4]: 90%
Total Cell Count [4]: 192
Population Apoptotic (%) [5]: 62%
Population Fragmented Nuclei (%) [5]: 20%
Population Healthy Nuclei (%) [5]: 18%
Population Hoechst High Intensity Objects (%) [5]: 19%
Population Membrane Permeable-Phenotype (%) [5]: 3%
Population Mitochondria Different-Phenotype (%) [5]: 90%
Population Mitotic Cells (%) [5]: 37%
Population Normal (%) [5]: 80%
Population Pyknosed Nuclei (%) [5]: 61%
Population Tubulin-Different-Phenotype (%) [5]: 87%
Total Cell Count [5]: 217
Population Apoptotic (%) [6]: 88%
Population Fragmented Nuclei (%) [6]: 6%
Population Healthy Nuclei (%) [6]: 41%
Population Hoechst High Intensity Objects (%) [6]: 7%
Population Membrane Permeable-Phenotype (%) [6]: 0%
Population Mitochondria Different-Phenotype (%) [6]: 98%
Population Mitotic Cells (%) [6]: 11%
Population Normal (%) [6]: 92%
Population Pyknosed Nuclei (%) [6]: 51%
Population Tubulin-Different-Phenotype (%) [6]: 85%
Total Cell Count [6]: 147
Population Apoptotic (%) [7]: 52%
Population Fragmented Nuclei (%) [7]: 36%
Population Healthy Nuclei (%) [7]: 0%
Population Hoechst High Intensity Objects (%) [7]: 21%
Population Membrane Permeable-Phenotype (%) [7]: 0%
Population Mitochondria Different-Phenotype (%) [7]: 100%
Population Mitotic Cells (%) [7]: 47%
Population Normal (%) [7]: 78%
Population Pyknosed Nuclei (%) [7]: 62%
Total Cell Count [7]: 389
Population Apoptotic (%) [8]: 86%
Population Fragmented Nuclei (%) [8]: 12%
Population Healthy Nuclei (%) [8]: 14%
Population Hoechst High Intensity Objects (%) [8]: 13%
Population Membrane Permeable-Phenotype (%) [8]: 16%
Population Mitochondria Different-Phenotype (%) [8]: 72%
Population Mitotic Cells (%) [8]: 13%
Population Normal (%) [8]: 86%
Population Pyknosed Nuclei (%) [8]: 72%
Population Tubulin-Different-Phenotype (%) [8]: 100%
Total Cell Count [8]: 195
Population Apoptotic (%) [9]: 69%
Population Fragmented Nuclei (%) [9]: 24%
Population Healthy Nuclei (%) [9]: 1%
Population Hoechst High Intensity Objects (%) [9]: 22%
Population Membrane Permeable-Phenotype (%) [9]: 0%
Population Mitochondria Different-Phenotype (%) [9]: 0%
Population Mitotic Cells (%) [9]: 30%
Population Normal (%) [9]: 77%
Population Pyknosed Nuclei (%) [9]: 73%
Population Tubulin-Different-Phenotype (%) [9]: 66%
Total Cell Count [9]: 209
Population Apoptotic (%) [10]: 92%
Population Fragmented Nuclei (%) [10]: 7%
Population Healthy Nuclei (%) [10]: 57%
Population Hoechst High Intensity Objects (%) [10]: 8%
Population Membrane Permeable-Phenotype (%) [10]: 4%
Population Mitochondria Different-Phenotype (%) [10]: 91%
Population Mitotic Cells (%) [10]: 8%
Population Normal (%) [10]: 91%
Population Pyknosed Nuclei (%) [10]: 34%
Population Tubulin-Different-Phenotype (%) [10]: 89%
Total Cell Count [10]: 157
Population Apoptotic (%) [11]: 65%
Population Fragmented Nuclei (%) [11]: 45%
Population Healthy Nuclei (%) [11]: 1%
Population Hoechst High Intensity Objects (%) [11]: 22%
Population Membrane Permeable-Phenotype (%) [11]: 0%
Population Mitochondria Different-Phenotype (%) [11]: 100%
Population Mitotic Cells (%) [11]: 34%
Population Normal (%) [11]: 77%
Population Pyknosed Nuclei (%) [11]: 53%
Total Cell Count [11]: 379
Population Apoptotic (%) [12]: 95%
Population Fragmented Nuclei (%) [12]: 12%
Population Healthy Nuclei (%) [12]: 27%
Population Hoechst High Intensity Objects (%) [12]: 14%
Population Membrane Permeable-Phenotype (%) [12]: 9%
Population Mitochondria Different-Phenotype (%) [12]: 95%
Population Mitotic Cells (%) [12]: 4%
Population Normal (%) [12]: 85%
Population Pyknosed Nuclei (%) [12]: 59%
Population Tubulin-Different-Phenotype (%) [12]: 100%
Total Cell Count [12]: 175

Cc1c(Nc2ccc(S(=O)(=O)N3CCN(C)CC3)cc2F)nc2ccc(-c3cnn(C4CC4)c3)cn2c1=O
Population Apoptotic (%) [1]: 19%
Population Fragmented Nuclei (%) [1]: 13%
Population Healthy Nuclei (%) [1]: 67%
Population Hoechst High Intensity Objects (%) [1]: 9%
Population Membrane Permeable-Phenotype (%) [1]: 4%
Population Mitochondria Different-Phenotype (%) [1]: 6%
Population Mitotic Cells (%) [1]: 80%
Population Normal (%) [1]: 90%
Population Pyknosed Nuclei (%) [1]: 18%
Population Tubulin-Different-Phenotype (%) [1]: 6%
Total Cell Count [1]: 755
Population Apoptotic (%) [2]: 10%
Population Fragmented Nuclei (%) [2]: 7%
Population Healthy Nuclei (%) [2]: 87%
Population Hoechst High Intensity Objects (%) [2]: 2%
Population Membrane Permeable-Phenotype (%) [2]: 2%
Population Mitochondria Different-Phenotype (%) [2]: 9%
Population Mitotic Cells (%) [2]: 89%
Population Normal (%) [2]: 97%
Population Pyknosed Nuclei (%) [2]: 4%
Population Tubulin-Different-Phenotype (%) [2]: 10%
Total Cell Count [2]: 1860
Population Apoptotic (%) [3]: 43% and 17%
Population Fragmented Nuclei (%) [3]: 44% and 17%
Population Healthy Nuclei (%) [3]: 37% and 61%
Population Hoechst High Intensity Objects (%) [3]: 45% and 18%
Population Membrane Permeable-Phenotype (%) [3]: 2% and 7%
Population Mitotic Cells (%) [3]: 56% and 82%
Population Normal (%) [3]: 54% and 81%
Population Pyknosed Nuclei (%) [3]: 18% and 20%
Population Tubulin-Different-Phenotype (%) [3]: 40% and 15%
Total Cell Count [3]: 1012 and 786
Population Apoptotic (%) [4]: 16% and 6%
Population Fragmented Nuclei (%) [4]: 14% and 9%
Population Healthy Nuclei (%) [4]: 32% and 84%
Population Hoechst High Intensity Objects (%) [4]: 22% and 9%
Population Membrane Permeable-Phenotype (%) [4]: 4% and 8%
Population Mitotic Cells (%) [4]: 83% and 93%
Population Normal (%) [4]: 77% and 90%
Population Tubulin-Different-Phenotype (%) [4]: 64% and 33%
Population Apoptotic (%) [5]: 15%
Population Fragmented Nuclei (%) [5]: 11%
Population Healthy Nuclei (%) [5]: 77%
Population Hoechst High Intensity Objects (%) [5]: 5%
Population Membrane Permeable-Phenotype (%) [5]: 8%
Population Mitochondria Different-Phenotype (%) [5]: 4%
Population Mitotic Cells (%) [5]: 84%
Population Normal (%) [5]: 94%
Population Pyknosed Nuclei (%) [5]: 10%
Population Tubulin-Different-Phenotype (%) [5]: 10%
Total Cell Count [5]: 923
Population Apoptotic (%) [6]: 1%
Population Fragmented Nuclei (%) [6]: 23%
Population Healthy Nuclei (%) [6]: 74%
Population Hoechst High Intensity Objects (%) [6]: 2%
Population Membrane Permeable-Phenotype (%) [6]: 7%
Population Mitochondria Different-Phenotype (%) [6]: 2%
Population Mitotic Cells (%) [6]: 98%
Population Normal (%) [6]: 97%
Population Pyknosed Nuclei (%) [6]: 1%
Population Tubulin-Different-Phenotype (%) [6]: 14%
Total Cell Count [6]: 3127
Population Apoptotic (%) [7]: 41%
Population Healthy Nuclei (%) [7]: 39% and 75%
Population Membrane Permeable-Phenotype (%) [7]: 8%
Population Mitotic Cells (%) [7]: 58% and 76%
Population Normal (%) [7]: 56% and 86%
Population Pyknosed Nuclei (%) [7]: 16% and 12%
Population Tubulin-Different-Phenotype (%) [7]: 51% and 32%
Total Cell Count [7]: 1052 and 818
Population Fragmented Nuclei (%) [8]: 11% and 14%
Population Healthy Nuclei (%) [8]: 42% and 80%
Population Mitotic Cells (%) [8]: 77% and 93%
Population Normal (%) [8]: 75% and 92%
Population Tubulin-Different-Phenotype (%) [8]: 64% and 49%
Population Apoptotic (%) [11]: 44%
Population Fragmented Nuclei (%) [11]: 37%
Population Healthy Nuclei (%) [11]: 47%
Population Hoechst High Intensity Objects (%) [11]: 40%
Population Membrane Permeable-Phenotype (%) [11]: 5%
Population Mitochondria Different-Phenotype (%) [11]: 35%
Population Mitotic Cells (%) [11]: 55%
Population Normal (%) [11]: 59%
Population Pyknosed Nuclei (%) [11]: 14%
Population Tubulin-Different-Phenotype (%) [11]: 58%
Total Cell Count [11]: 1023
Population Apoptotic (%) [12]: 26%
Population Fragmented Nuclei (%) [12]: 12%
Population Healthy Nuclei (%) [12]: 61%
Population Hoechst High Intensity Objects (%) [12]: 19%
Population Membrane Permeable-Phenotype (%) [12]: 12%
Population Mitotic Cells (%) [12]: 73%
Population Normal (%) [12]: 80%
Population Pyknosed Nuclei (%) [12]: 25%
Population Tubulin-Different-Phenotype (%) [12]: 69%
Total Cell Count [12]: 372
